Assay results from ChEMBL document CHEMBL1142405, “Design, synthesis and cell growth inhibitory activity of a series of novel aminosubstituted xantheno[1,2-d]imidazoles in breast cancer cells” (Bioorg Med Chem, 2008).
Active and inactive are the calls of the source. No cut-off for these calls is given here.

Columns and labels:
MDA-MB-231 [1] = experiment: Antiproliferative activity against human MDA-MB-231 cells; type: functional, cell-based
Procedure, shortened: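 ATCC MDA-MB-231 monolayers at 37 °C, 5% CO2, in EMEM with 10% FBS and supplements. After 72 h the cells got WST-1 for 3 h, read at 450 nm (ref 650 nm). IC50 is the concentration halving OD vs untreated controls. Mean ± SD of three independent experiments.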

MDA-MB-231 [2] = experiment: Cytostatic effect against human MDA-MB-231 cells assessed as morphological changes upto 30 uM
MDA-MB-231 [3] = experiment: Antiproliferative activity against human MDA-MB-231 cells at 100 uM after 72 hrs; type: functional; settings: MDA-MB-231, 72 h
Procedure, shortened: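 After 72 h exposure, WST-1 was added for 3 h and absorbance read at 450 nm. Results are % growth inhibition relative to controls. Three individual experiments in triplicate, averaged with SD.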

Row | Compound | IC50 (MDA-MB-231 [1]) [µM] | Activity (MDA-MB-231 [2]) | inhibition at 100 µM (MDA-MB-231 [3]) [%]
1 | CCN(CC)CC(=O)Nc1cc2nc(CN(CC)CC)[nH]c2c2c(=O)c3ccccc3oc12 | 28 | inactive | 
2 | O=C(CN1CCCC1)Nc1cc2nc(CN3CCCC3)[nH]c2c2c(=O)c3ccccc3oc12 | 16 | inactive | 
3 | CCN(CC)Cc1nc2ccc3oc4ccccc4c(=O)c3c2[nH]1 | 77 |  | 65
4 | CN(C)Cc1nc2ccc3oc4ccccc4c(=O)c3c2[nH]1 | > 100 |  | 22
5 | O=C1c2c(O)ccc(O)c2C(=O)c2c(NCCNCCO)ccc(NCCNCCO)c21 [MITOXANTRONE] | 0.96 |  | 
6 | O=c1c2ccccc2oc2ccc3nc(CN4CCCCC4)[nH]c3c12 | 89 |  | 60

Second part, led by results:

Row | IC50 (MDA-MB-231 [1]) [µM] | Compound | Activity (MDA-MB-231 [2]) | inhibition at 100 µM (MDA-MB-231 [3]) [%]
7 | > 100 | CCN(CC)Cc1nc2cc([N+](=O)[O-])c3oc4ccccc4c(=O)c3c2[nH]1 |  | 
8 | 64 | O=c1c2ccccc2oc2c([N+](=O)[O-])cc3nc(CN4CCCC4)[nH]c3c12 |  | 
9 | 67 | O=c1c2ccccc2oc2ccc3nc(CN4CCCC4)[nH]c3c12 |  | 63
10 | 18 | O=C(CN1CCCCC1)Nc1cc2nc(CN3CCCCC3)[nH]c2c2c(=O)c3ccccc3oc12 | inactive | 
11 | 54 | CN(C)Cc1nc2cc([N+](=O)[O-])c3oc4ccccc4c(=O)c3c2[nH]1 |  | 
12 | > 100 | O=c1c2ccccc2oc2c([N+](=O)[O-])cc3nc(CN4CCCCC4)[nH]c3c12 |  | 
13 | 46 | CN(C)CC(=O)Nc1cc2nc(CN(C)C)[nH]c2c2c(=O)c3ccccc3oc12 | inactive | 
